Source: ChEMBL document CHEMBL5058577, “EUbOPEN Chemogenomics Library 2 (Multiplex)” (2022)

Tested on: HEK-293T
Assay: Multiplex assay against HEK293T
Assay type: toxicity, cell-based
Settings: human
In short: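 Live cells were stained at seeding with Hoechst33342, BioTracker Green Microtubule Cytoskeleton Dye, MitoTracker Red and Annexin V Alexa Fluor 680, then imaged on a CQ1 microscope at 37°C and 5% CO2 after compound addition. CellPathfinder machine-learning gating split cells into Hoechst high-intensity objects or normal cells. Normal cells were split into healthy, pyknosed or fragmented nuclei, and pyknosed cells into mitotic or apoptotic. Tubulin, mitochondrial-mass and membrane-permeability phenotypes are per cents of healthy-nucleus cells.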

[1] = 12 h, 1 µM, compound concentration 1 uM, replicate 1
[2] = 12 h, 1 µM, compound concentration 1 uM, replicate 2
[3] = 12 h, 10 µM, compound concentration 10 uM, replicate 1
[4] = 12 h, 10 µM, compound concentration 10 uM, replicate 2
[5] = 24 h, 1 µM, compound concentration 1 uM, replicate 1
[6] = 24 h, 1 µM, compound concentration 1 uM, replicate 2
[7] = 24 h, 10 µM, compound concentration 10 uM, replicate 1
[8] = 24 h, 10 µM, compound concentration 10 uM, replicate 2
[9] = 48 h, 1 µM, compound concentration 1 uM, replicate 1
[10] = 48 h, 1 µM, compound concentration 1 uM, replicate 2
[11] = 48 h, 10 µM, compound concentration 10 uM, replicate 1
[12] = 48 h, 10 µM, compound concentration 10 uM, replicate 2

Cc1ccccc1C(=O)Nc1ccc(C(=O)N2CCCC(N(C)C)c3ccccc32)cc1.Cl (centres undefined)
Population Apoptotic (%) [1]: 18%
Population Fragmented Nuclei (%) [1]: 6%
Population Healthy Nuclei (%) [1]: 80%
Population Hoechst High Intensity Objects (%) [1]: 8%
Population Membrane Permeable-Phenotype (%) [1]: 0%
Population Mitochondria Different-Phenotype (%) [1]: 51%
Population Mitotic Cells (%) [1]: 81%
Population Normal (%) [1]: 91%
Population Pyknosed Nuclei (%) [1]: 12%
Population Tubulin-Different-Phenotype (%) [1]: 33%
Total Cell Count [1]: 519
Population Apoptotic (%) [2]: 53%
Population Fragmented Nuclei (%) [2]: 5%
Population Healthy Nuclei (%) [2]: 79%
Population Hoechst High Intensity Objects (%) [2]: 6%
Population Mitochondria Different-Phenotype (%) [2]: 72%
Population Mitotic Cells (%) [2]: 46%
Population Normal (%) [2]: 93%
Population Pyknosed Nuclei (%) [2]: 14%
Population Tubulin-Different-Phenotype (%) [2]: 29%
Total Cell Count [2]: 412
Population Apoptotic (%) [3]: 53%
Population Fragmented Nuclei (%) [3]: 6%
Population Healthy Nuclei (%) [3]: 70%
Population Hoechst High Intensity Objects (%) [3]: 8%
Population Membrane Permeable-Phenotype (%) [3]: 0%
Population Mitochondria Different-Phenotype (%) [3]: 74%
Population Mitotic Cells (%) [3]: 46%
Population Normal (%) [3]: 91%
Population Pyknosed Nuclei (%) [3]: 22%
Population Tubulin-Different-Phenotype (%) [3]: 60%
Total Cell Count [3]: 233
Population Apoptotic (%) [4]: 64%
Population Fragmented Nuclei (%) [4]: 8%
Population Healthy Nuclei (%) [4]: 72%
Population Hoechst High Intensity Objects (%) [4]: 15%
Population Mitochondria Different-Phenotype (%) [4]: 82%
Population Mitotic Cells (%) [4]: 35%
Population Normal (%) [4]: 84%
Population Pyknosed Nuclei (%) [4]: 18%
Population Tubulin-Different-Phenotype (%) [4]: 61%
Total Cell Count [4]: 285
Population Apoptotic (%) [5]: 31%
Population Fragmented Nuclei (%) [5]: 11%
Population Healthy Nuclei (%) [5]: 79%
Population Hoechst High Intensity Objects (%) [5]: 5%
Population Membrane Permeable-Phenotype (%) [5]: 0%
Population Mitochondria Different-Phenotype (%) [5]: 28%
Population Mitotic Cells (%) [5]: 68%
Population Normal (%) [5]: 94%
Population Pyknosed Nuclei (%) [5]: 8%
Population Tubulin-Different-Phenotype (%) [5]: 17%
Total Cell Count [5]: 727
Population Apoptotic (%) [6]: 30%
Population Fragmented Nuclei (%) [6]: 5%
Population Healthy Nuclei (%) [6]: 83%
Population Hoechst High Intensity Objects (%) [6]: 4%
Population Mitochondria Different-Phenotype (%) [6]: 52%
Population Mitotic Cells (%) [6]: 69%
Population Normal (%) [6]: 95%
Population Pyknosed Nuclei (%) [6]: 11%
Population Tubulin-Different-Phenotype (%) [6]: 19%
Total Cell Count [6]: 567
Population Apoptotic (%) [7]: 41%
Population Fragmented Nuclei (%) [7]: 8%
Population Healthy Nuclei (%) [7]: 70%
Population Hoechst High Intensity Objects (%) [7]: 7%
Population Membrane Permeable-Phenotype (%) [7]: 0%
Population Mitochondria Different-Phenotype (%) [7]: 71%
Population Mitotic Cells (%) [7]: 58%
Population Normal (%) [7]: 92%
Population Pyknosed Nuclei (%) [7]: 21%
Population Tubulin-Different-Phenotype (%) [7]: 46%
Total Cell Count [7]: 268
Population Apoptotic (%) [8]: 44%
Population Fragmented Nuclei (%) [8]: 7%
Population Healthy Nuclei (%) [8]: 73%
Population Hoechst High Intensity Objects (%) [8]: 14%
Population Mitochondria Different-Phenotype (%) [8]: 83%
Population Mitotic Cells (%) [8]: 55%
Population Normal (%) [8]: 85%
Population Pyknosed Nuclei (%) [8]: 18%
Total Cell Count [8]: 285
Population Apoptotic (%) [9]: 13%
Population Fragmented Nuclei (%) [9]: 13%
Population Healthy Nuclei (%) [9]: 78%
Population Hoechst High Intensity Objects (%) [9]: 2%
Population Membrane Permeable-Phenotype (%) [9]: 1%
Population Mitochondria Different-Phenotype (%) [9]: 24%
Population Mitotic Cells (%) [9]: 86%
Population Normal (%) [9]: 97%
Population Pyknosed Nuclei (%) [9]: 8%
Population Tubulin-Different-Phenotype (%) [9]: 17%
Total Cell Count [9]: 1095
Population Apoptotic (%) [10]: 34%
Population Fragmented Nuclei (%) [10]: 10%
Population Healthy Nuclei (%) [10]: 82%
Population Hoechst High Intensity Objects (%) [10]: 4%
Population Membrane Permeable-Phenotype (%) [10]: 0%
Population Mitochondria Different-Phenotype (%) [10]: 30%
Population Mitotic Cells (%) [10]: 65%
Population Normal (%) [10]: 95%
Population Pyknosed Nuclei (%) [10]: 6%
Population Tubulin-Different-Phenotype (%) [10]: 14%
Total Cell Count [10]: 722
Population Apoptotic (%) [11]: 55%
Population Fragmented Nuclei (%) [11]: 10%
Population Healthy Nuclei (%) [11]: 69%
Population Hoechst High Intensity Objects (%) [11]: 6%
Population Membrane Permeable-Phenotype (%) [11]: 0%
Population Mitochondria Different-Phenotype (%) [11]: 69%
Population Mitotic Cells (%) [11]: 44%
Population Normal (%) [11]: 93%
Population Pyknosed Nuclei (%) [11]: 20%
Population Tubulin-Different-Phenotype (%) [11]: 49%
Total Cell Count [11]: 283
Population Apoptotic (%) [12]: 63%
Population Fragmented Nuclei (%) [12]: 9%
Population Healthy Nuclei (%) [12]: 77%
Population Mitochondria Different-Phenotype (%) [12]: 72%
Population Mitotic Cells (%) [12]: 36%
Population Pyknosed Nuclei (%) [12]: 12%
Population Tubulin-Different-Phenotype (%) [12]: 41%
Total Cell Count [12]: 314
